Measured values: ChEMBL document CHEMBL1142195, “A novel nonnucleoside analogue that inhibits human immunodeficiency virus type 1 isolates resistant to current nonnucleoside reverse transcriptase inhibitors” (Antimicrob Agents Chemother, 2007)

Experiments:
Type in all cases: functional
[1] = system: Human immunodeficiency virus 1; experiment: Antiviral activity against HIV1 isolate with RT 179E mutation relative to wild type
In short: (§1)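 Mutant RT clones built in pNL4-3.Luc.R−E− reporter, VSV-G-pseudotyped, single-round infection of HeLa-JC53 cells (15,000/well, MOI 0.03) with 1:4 serial compound dilutions in DMEM (phenol red-free), 2% FBS, 0.2% final DMSO; 48 h at 37°C, 5% CO2; luciferase chemiluminescence read-out. Fold change in EC50 relative to wild-type virus; mean of two tests.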

[2] = system: Human immunodeficiency virus 1; experiment: Antiviral activity against HIV1 isolate with RT 103S mutation relative to wild type; in short: as §1
[3] = system: Human immunodeficiency virus 1; experiment: Antiviral activity against HIV1 isolate with RT 106L, 188L mutation relative to wild type; in short: as §1
[4] = system: Human immunodeficiency virus 1; experiment: Antiviral activity against HIV1 isolate with RT 101Q, 103N, 225H mutation relative to wild type
[5] = system: Human immunodeficiency virus 1; experiment: Antiviral activity against HIV1 isolate with RT 101N, 103N mutation relative to wild type
[6] = system: Human immunodeficiency virus 1; experiment: Antiviral activity against HIV1 isolate with RT 98G, 108I, 181C mutation relative to wild type; in short: as §1
[7] = system: Human immunodeficiency virus 1; experiment: Antiviral activity against HIV1 isolate with RT 103R, 179D, 188L mutation relative to wild type; in short: as §1
[8] = system: Human immunodeficiency virus 1; experiment: Antiviral activity against HIV1 isolate with RT 101Q, 181C, 190S mutation relative to wild type
[9] = system: Human immunodeficiency virus 1; experiment: Antiviral activity against HIV1 isolate with RT 179G mutation relative to wild type; in short: as §1
[10] = system: Human immunodeficiency virus 1; experiment: Antiviral activity against HIV1 isolate with RT 103N, 188L mutation relative to wild type
[11] = system: Human immunodeficiency virus 1; experiment: Antiviral activity against HIV1 isolate with RT 103N, 108I, 190A mutation relative to wild type
[12] = system: Human immunodeficiency virus 1; experiment: Antiviral activity against HIV1 isolate with RT 101E, 190A mutation relative to wild type
[13] = system: Human immunodeficiency virus 1; experiment: Antiviral activity against HIV1 isolate with RT 108I mutation relative to wild type; in short: as §1
[14] = system: Human immunodeficiency virus 1; experiment: Antiviral activity against HIV1 isolate with RT 106A, 181C mutation relative to wild type; in short: as §1
[15] = system: Human immunodeficiency virus 1; experiment: Antiviral activity against HIV1 isolate with RT 100I, 103N, 108I mutation relative to wild type
[16] = system: Human immunodeficiency virus 1; experiment: Antiviral activity against HIV1 isolate with RT 103N, 106M mutation relative to wild type
[17] = system: Human immunodeficiency virus 1; experiment: Antiviral activity against HIV1 isolate with RT 106I mutation relative to wild type; in short: as §1
[18] = system: Human immunodeficiency virus 1; experiment: Antiviral activity against HIV1 isolate with RT 108I, 181C, 190A mutation relative to wild type; in short: as §1
[19] = system: Human immunodeficiency virus 1; experiment: Antiviral activity against HIV1 isolate with RT 103N mutation relative to wild type
[20] = system: Human immunodeficiency virus 1; experiment: Antiviral activity against HIV1 isolate with RT 98G, 103N, 181C mutation relative to wild type; in short: as §1
[21] = system: Human immunodeficiency virus 1; experiment: Antiviral activity against HIV1 isolate with RT 101R, 103N mutation relative to wild type
[22] = system: Human immunodeficiency virus 1; experiment: Antiviral activity against HIV1 isolate with RT 101H, 190A mutation relative to wild type
[23] = system: Human immunodeficiency virus 1; experiment: Antiviral activity against HIV1 isolate with RT 98G, 188L mutation relative to wild type; in short: as §1
[24] = system: Human immunodeficiency virus 1; experiment: Antiviral activity against HIV1 isolate with RT 103N, 108I, 181C, 190A mutation relative to wild type
[25] = system: Human immunodeficiency virus 1; experiment: Antiviral activity against HIV1 isolate with RT 179D mutation relative to wild type; in short: as §1
[26] = system: Human immunodeficiency virus 1; experiment: Antiviral activity against HIV1 isolate with RT 103N, 108I, 225H mutation relative to wild type
[27] = system: Human immunodeficiency virus 1; experiment: Antiviral activity against HIV1 isolate with RT 238N mutation relative to wild type; in short: as §1
[28] = system: Human immunodeficiency virus 1; experiment: Antiviral activity against HIV1 isolate with RT 190A mutation relative to wild type; in short: as §1
[29] = system: Human immunodeficiency virus 1; experiment: Antiviral activity against HIV1 isolate with RT 100F mutation relative to wild type
[30] = system: Human immunodeficiency virus 1; experiment: Antiviral activity against HIV1 isolate with RT 101E, 108I, 181C, 190A mutation relative to wild type
[31] = system: Human immunodeficiency virus 1; experiment: Antiviral activity against HIV1 isolate with RT 103N, 181C mutation relative to wild type
[32] = system: Human immunodeficiency virus 1; experiment: Antiviral activity against HIV1 isolate with RT 101Q, 190S mutation relative to wild type
[33] = system: Human immunodeficiency virus 1; experiment: Antiviral activity against HIV1 isolate with RT 179T mutation relative to wild type; in short: as §1
[34] = system: Human immunodeficiency virus 1; experiment: Antiviral activity against HIV1 isolate with RT 101E, 103N, 190A mutation relative to wild type
[35] = system: Human immunodeficiency virus 1; experiment: Antiviral activity against HIV1 isolate with RT 98G, 100I, 103N mutation relative to wild type; in short: as §1
[36] = system: Human immunodeficiency virus 1; experiment: Antiviral activity against HIV1 isolate with RT 106A, F227L mutation relative to wild type; in short: as §1
[37] = system: Human immunodeficiency virus 1; experiment: Antiviral activity against HIV1 isolate with RT 103N, 188H mutation relative to wild type
[38] = system: Human immunodeficiency virus 1; experiment: Antiviral activity against HIV1 isolate with RT 98G, 103N, 108I mutation relative to wild type; in short: as §1
[39] = system: Human immunodeficiency virus 1; experiment: Antiviral activity against HIV1 isolate with RT 103N, 108I, 181C mutation relative to wild type
[40] = system: Human immunodeficiency virus 1; experiment: Antiviral activity against HIV1 isolate with RT 101E, 190S mutation relative to wild type
[41] = system: Human immunodeficiency virus 1; experiment: Antiviral activity against HIV1 isolate with RT 101Q, 181C mutation relative to wild type
[42] = system: Human immunodeficiency virus 1; experiment: Antiviral activity against HIV1 isolate with RT 103S, 190A mutation relative to wild type; in short: as §1
[43] = system: Human immunodeficiency virus 1; experiment: Antiviral activity against HIV1 isolate with RT 106I, 188L mutation relative to wild type; in short: as §1
[44] = system: Human immunodeficiency virus 1; experiment: Antiviral activity against HIV1 isolate with RT 101H mutation relative to wild type
[45] = system: Human immunodeficiency virus 1; experiment: Antiviral activity against HIV1 isolate with RT 103N, 181C, 190A mutation relative to wild type
[46] = system: Human immunodeficiency virus 1; experiment: Antiviral activity against HIV1 isolate with RT 103N, 106A mutation relative to wild type
[47] = system: Human immunodeficiency virus 1; experiment: Antiviral activity against HIV1 isolate with RT 101E, 181C mutation relative to wild type
[48] = system: Human immunodeficiency virus 1; experiment: Antiviral activity against HIV1 isolate with RT 101Q, 181C, 190A mutation relative to wild type
[49] = system: Human immunodeficiency virus 1; experiment: Antiviral activity against HIV1 isolate with RT 179D, 181C mutation relative to wild type; in short: as §1
[50] = system: Human immunodeficiency virus 1; experiment: Antiviral activity against HIV1 isolate with RT 103N, 238T mutation relative to wild type; in short: as §1
[51] = system: Human immunodeficiency virus 1; experiment: Antiviral activity against HIV1 isolate with RT 98G, 190A mutation relative to wild type
In short: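 VSV-G-pseudotyped pNL4-3.Luc.R−E− molecular clones carrying the RT mutations, single-round infection of HeLa-JC53 cells (15,000/well) at MOI 0.03. Compounds serially diluted 1:4 in DMSO then in phenol red-free DMEM with 2% FBS, final DMSO 0.2%. Incubated 48 h at 37°C, 5% CO2. Luciferase read-out by chemiluminescence gives the EC50. Fold change is relative to wt virus, mean of two tests.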

NS(=O)(=O)c1ccc(NC(=O)CSc2nnc(Br)n2-c2ccc(C3CC3)c3ccccc23)c(Cl)c1
Fold change [1]: 2.4
Fold change [2]: 2.7
Fold change [3]: >100
Fold change [4]: 3.9
Fold change [5]: 0.6
Fold change [6]: 15
Fold change [7]: >100
Fold change [8]: >100
Fold change [9]: 0.3
Fold change [10]: 3.9
Fold change [11]: 20
Fold change [12]: 83
Fold change [13]: 1.5
Fold change [14]: 16
Fold change [15]: 1.9
Fold change [16]: 12
Fold change [17]: 0.9
Fold change [18]: >100
Fold change [19]: 0.7
Fold change [20]: 4.2
Fold change [21]: 1.2
Fold change [22]: 32
Fold change [23]: >100
Fold change [24]: >100
Fold change [25]: 3.3
Fold change [26]: 2.6
Fold change [27]: 0.7
Fold change [28]: 13
Fold change [29]: 1.8
Fold change [30]: >100
Fold change [31]: 10
Fold change [32]: 2.4
Fold change [33]: 1.3
Fold change [34]: 50
Fold change [35]: 1.4
Fold change [36]: >100
Fold change [37]: 3.5
Fold change [38]: 2.2
Fold change [39]: 6.2
Fold change [40]: 16
Fold change [41]: 8.9
Fold change [42]: >100
Fold change [43]: 62
Fold change [44]: 2.5
Fold change [45]: >100
Fold change [46]: 2.6
Fold change [47]: >100
Fold change [48]: >100
Fold change [49]: >100
Fold change [50]: 0.6
Fold change [51]: 16

Cc1ccnc2c1NC(=O)c1cccnc1N2C1CC1 [NEVIRAPINE]
Fold change [1]: 1.9
Fold change [2]: 39
Fold change [3]: >100
Fold change [4]: >100
Fold change [5]: 32
Fold change [6]: >100
Fold change [7]: >100
Fold change [8]: >100
Fold change [9]: 0.1
Fold change [10]: >100
Fold change [11]: >100
Fold change [12]: >100
Fold change [13]: 2.3
Fold change [14]: >100
Fold change [15]: >100
Fold change [16]: >100
Fold change [17]: 1.1
Fold change [18]: >100
Fold change [19]: 51
Fold change [20]: >100
Fold change [21]: >100
Fold change [22]: >100
Fold change [23]: >100
Fold change [24]: >100
Fold change [25]: 4.2
Fold change [26]: >100
Fold change [27]: 1.9
Fold change [28]: >100
Fold change [29]: 2.4
Fold change [30]: >100
Fold change [31]: >100
Fold change [32]: >100
Fold change [33]: 0.5
Fold change [34]: >100
Fold change [35]: >100
Fold change [36]: >100
Fold change [37]: >100
Fold change [38]: >100
Fold change [39]: >100
Fold change [40]: >100
Fold change [41]: >100
Fold change [42]: >100
Fold change [43]: >100
Fold change [44]: 12
Fold change [45]: >100
Fold change [46]: >100
Fold change [47]: >100
Fold change [48]: >100
Fold change [49]: >100
Fold change [50]: >100
Fold change [51]: >100
